According to the EternaBench riboswitch data:

Columns and labels:
MS2 coat protein [1] = assay: apparent Kd, MS2 coat protein; higher = weaker binding; RNA-MaP array; theophylline 2 mM where present
How it was run: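 Apparent Kd: the median of filtered binding-curve fits from single clusters. Designs were transcribed on Illumina sequencing-chip clusters by stalled E. coli RNA polymerase and titrated with SNAP-549-labelled MS2 coat protein from 0.7 or 1.5 nM, doubling to 3 µM, in 100 mM Tris-HCl pH 7.5, 80 mM KCl, 4 mM MgCl2, BSA, DTT, yeast tRNA and Tween-20. Each series ran without and then with constant ligand, and green signal was normalised to red-channel RNA signal and control-cluster median Fmax.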

MS2 coat protein [2] = assay: apparent Kd, MS2 coat protein; higher = weaker binding; RNA-MaP array
How it was run: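 Designs measured on fewer than 10 clusters were excluded from the data. The rest were RNAs transcribed from sequenced DNA templates on an Illumina sequencing chip and incubated at room temperature, with or without input ligand, with fluorescently labeled MS2 coat protein at 1.5 nM to 3 μM for 0.8–1.5 h at the lowest to 10–20 min at the highest concentrations. Apparent Kd is the median of the per-cluster binding-curve fits.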

[3] = ligand present: theophylline, designed as: ON switch for theophylline
[4] = designed as: OFF switch for theophylline, no ligand
[5] = ligand present: theophylline, designed as: OFF switch for theophylline
[6] = designed as: OFF switch for flavin mononucleotide, no ligand
[7] = ligand present: flavin mononucleotide, designed as: OFF switch for flavin mononucleotide
[8] = designed as: ON switch for flavin mononucleotide, no ligand
[9] = ligand present: flavin mononucleotide, designed as: ON switch for flavin mononucleotide

Sequence	apparent Kd (MS2 coat protein [2]; [6])	apparent Kd (MS2 coat protein [2]; [7])	also measured
AAAAUAAAUAAAACACGUAACAUGAAGGAUACCAGACAGGAAACUGUCCCUUGGCAGCCUCUACAUGAGGAUCACCCAUGUCGUG	–	–	apparent Kd (MS2 coat protein [1]; [3]): 30.8 nM
AAAAUAAAUAAAACACGUAACAUGAAGGAUACCAGCCAGAAAACUGGCCCUUGGCAGCCUCUACAUGAGGAUCACCCAUGUCGUG	–	–	apparent Kd (MS2 coat protein [1]; designed as: ON switch for theophylline, no ligand): 305 nM; apparent Kd (MS2 coat protein [1]; [3]): 28 nM
AAACGUUGCUCAGAUACCAGACAUGAGGAUCACCCAUGUACCGAGGUACCCGAAAGGAAUGUCCCUUGGCAGCUGAGCAACGAAA	–	–	apparent Kd (MS2 coat protein [1]; [4]): 11 nM; apparent Kd (MS2 coat protein [1]; [5]): 123 nM
AAAUAAAUCACAUGAGGAUCACCCAUGGAUACCAGGCCUGGAAACAGCCCUUGGCAGCCACAUGAGGAUCACCCAUGUGCUAAUA	–	–	apparent Kd (MS2 coat protein [1]; [4]): 213 nM; apparent Kd (MS2 coat protein [1]; [5]): 219 nM
AACUGGAAAAGUGAUACCAGAGACAUGAGGAUCACCCAUGUACAUGAGGAUCACCCAUGUCUCCCUUGGCAGCACAAAAGGGAGA	–	–	apparent Kd (MS2 coat protein [1]; [4]): 30.6 nM; apparent Kd (MS2 coat protein [1]; [5]): 64.8 nM
AAUUGCGUUGGUGAGGCGGUUAAUGGCGAUACCAGCGUGGAAACACGCCCUUGGCAGCGCCAAAACAUGAGGAUCACCCAUGUUA	–	–	apparent Kd (MS2 coat protein [1]; [4]): 73.5 nM; apparent Kd (MS2 coat protein [1]; [5]): 200 nM
UAGGAUUAAGGAGGAUAUCGCCAAUAAGCUUCGCGAGAAGGCCUAUAUACAUGAGGAUCACCCAUGUUUGGUUGUUAGUGUCUU	7.9 nM	10.6 nM	–
UAGGUGCUCUAAGGAUAUUAUACAUGAGGAUCACCCAUGUGGCGACCAAGGGUAGAAGAGGAACUUAAGAAGGUAGAUGUAUAG	43.2 nM	34 nM	–
UAUCUUGAUAGAGGAUAUGAUAUUAAAGAAUAAUCAGAAGGCUAGUCAGAUCUUCUACAUGAGGAUCACCCAUGUUCGCGAACC	211 nM	208 nM	–
UAUGGCAACUUAGGAUAUCAAUGCAUCGAUUAUUGAGAAGGAAGAAACAUGAGGAUCACCCAUGUCUCUACAGGGAUAAGGACC	7.38 nM	7.98 nM	–
UAUUUGUUGAAGAAGGAGCGUACAUGAGGAUCACCCAUGUCCAACGUCUACGCGGGUUAUGUUAGCUAGGAUAUUCCGAAAUGG	28.3 nM	22.1 nM	–
UCACACGUUGUAGGAUAUGUCACGCAUAGAACAUGAGGAUCACCCAUGUAUCCCUGUCAUGCCAGACAGAAGGACACUAACGCG	55.5 nM	129 nM	–
UCGAACGGGCAAGGAUAUCGAAGAUCCAAAAUUCGAGAAGGUGCAUGUGAUCGUCCGGUGUCACAUGAGGAUCACCCAUGUCAA	354 nM	179 nM	–
UCGGAAAAGAAAGGAUAUCGCAUGGAUUGUUGUCGAGAAGGUUCAAAUCGACAUGAGGAUCACCCAUGUCGAGUCCAUACUCCU	–	–	apparent Kd (MS2 coat protein [2]; [8]): 76 nM; apparent Kd (MS2 coat protein [2]; [9]): 53.7 nM
UCGGUAUAUACAGGAUAUGGUCAAUACAUGAGGAUCACCCAUGUUAGAGCGGCAAAUAGGAUCUUCCAGAAGGGUACUUGCUUA	14.8 nM	11.5 nM	–
UCGUCAUUGAACAGCACAUGAGGAUCACCCAUGUUUAGAUCUAGAAGGCCUUUCUCGAAGACCCAGGAGGAUAUAGUGAAGUGG	21.8 nM	18.7 nM	–
UCGUGCAGAUAGGAUAUAUAGUCACUGUCGUCUAUAGAAGGAUCUACAUGAGGAUCACCCAUGUAAUGUGAGUC	132 nM	30.6 nM	–
UCUUCCCGCUUAGGAUAUCUUGCUAAUUUGUGUAGAGAAGGAAGUGUAAACAUGAGGAUCACCCAUGUGGCCUCCAGAUAAAGC	12.1 nM	14.9 nM	–
UCUUGAGGCUAGGAUAUCAUACAUAAAAGCAACUGAGAAGGAGCCACAUGAGGAUCACCCAUGUAUCCGUUAUG	16.5 nM	71.6 nM	–
UGACUGGUCGGAGGAUAUGGCAACACGUUUUCGCCAGAAGGCCGACAUGAGGAUCACCCAUGUGGGACACUAGGGCGACUUCCU	166 nM	35.8 nM	–
UGAGUGAAGGAGAAGGGUCUUCAGGAAAUACGGAAAUAACAUGAGGAUCACCCAUGUUCAAGCAGACAGGAUAUCCAAUGUUGG	–	–	apparent Kd (MS2 coat protein [2]; [8]): 18.8 nM; apparent Kd (MS2 coat protein [2]; [9]): 14.6 nM

Sequence	apparent Kd (MS2 coat protein [2]; [6])	apparent Kd (MS2 coat protein [2]; [7])	also measured
UGCAGAGAUUGAGGAUAUGUAGUCGAACAUGAGGAUCACCCAUGUUUGGUCCUUCUACACACGGCACAGAAGGCAAGAAAGAGC	15.1 nM	24.3 nM	–
UGCAGGCGAACAGGAUAUCACACAUGAGGAUCACCCAUGUAAACUACUUAAGAAAGGGAGCCUCGUGAGAAGGGUUUCUUUGGG	74.6 nM	60.1 nM	–
UGCGCGAGAGGAUAUUAUCGUAACUACAUGAGGAUCACCCAUGUUUCGCCCGUAGCUGGAUAAGAAGGCUCGAGUG	14.6 nM	20.7 nM	–
UGGUCGCAGUGAGGAUAUCCAGUCUAGGCACACGGAGAAGGCACGCGACAUGAGGAUCACCCAUGUAGACGAUAUGCUCCAGGU	22.1 nM	31.3 nM	–
UGUGGAACGGAAGGAUAUGGUCACCGAUGGUCUCCAGAAGGUCCGGGUGACCGAACAAUACAUGAGGAUCACCCAUGUAGCAAA	7 nM	6.84 nM	–
UUACAUACCUUAGGAUAUCAUCGUAGUAGGGCAAUAUAACAUGAGGAUCACCCAUGUCUCGUGCGUGAGAAGGAAGAACGUCAU	–	–	apparent Kd (MS2 coat protein [2]; [8]): 32.7 nM; apparent Kd (MS2 coat protein [2]; [9]): 27.8 nM
UUAGCACAUGAGGAUCACCCAUGUUAGGAUAUCCGUUAAUAUCAGGCAAGGUCUGAAAGGAGAAGGAACAUGAA	35.4 nM	67.9 nM	–
UUAGGGCGGUAGAAGGAGGAUUACAUGAGGAUCACCCAUGUGGCAGGAGGCGAGGCUCAGUUACCCUAGGAUAUACAUCAGGUU	24.9 nM	21.5 nM	–
UUAGUGGAACGGAAGGAUAUGAGCCACCCUACAUGAGGAUCACCCAUGUGAGCGUUGGCAGCGCAUCAGAAGGUCCUCCUACGAGU	–	–	apparent Kd (MS2 coat protein [2]; [8]): 6.63 nM; apparent Kd (MS2 coat protein [2]; [9]): 5.9 nM
UUAUAGAGAGGAUAUACAUGAGGAUCACCCAUGUUAUUACCAAGCUUGAUGGGUAUGCGUAGAAGGCUCAUGAA	19.1 nM	35 nM	–
UUCAUCAACACAGGAUAUUCCGUCACAUGAGGAUCACCCAUGUAGCGCGUAGAUUACGGGCUUUCGAAGAAGGGUGUAAAGUCC	–	–	apparent Kd (MS2 coat protein [2]; [8]): 54.2 nM; apparent Kd (MS2 coat protein [2]; [9]): 43.3 nM
UUCCUUGUCGAGAAGGAAUGGCACUUGAGGCGAUUAGGAUAUCGAUACAUGAGGAUCACCCAUGUUGUGUCUCAUAGUAUGACA	12 nM	12.4 nM	–
UUGAAGAAUCACAUGAGGAUCACCCAUGUCAGGGUGAGUUUUGAGGAUAUACCGCCCAGGACUCGGUAGAAGGCAAGAAAUUAA	553 nM	562 nM	–
UUGAGAGGACAGAAGGUUGGGCUCUUGAUCUACGCGCGCGACAUGAGGAUCACCCAUGUGCUUCCAAAGGAUAUGUCACUCGCA	–	–	apparent Kd (MS2 coat protein [2]; [8]): 138 nM; apparent Kd (MS2 coat protein [2]; [9]): 44.8 nM
UUGCUCUCUUCGGCCGCCACUACACGCGAGUUGACGACUGGCGGACAUGAGGAUCACCCAUGUCAUAGGACCGGGAAUCACGCUG	–	–	apparent Kd (MS2 coat protein [2]; designed as: ON switch for tryptophan, no ligand): 13.4 nM; apparent Kd (MS2 coat protein [2]; ligand present: tryptophan, designed as: ON switch for tryptophan): 13.8 nM
UUGGUCCACAGACAUGAGGAUCACCCAUGUAGUAGUUGAAUGAGAAGGGCACUGGCUUGUCAGGUGCAGGAUAUCAGUCUAUGU	118 nM	106 nM	–
UUGUGUUCUUAGGAUAUACAACUUACCAUCAGAGUAGAAGGAAGGACAUGAGGAUCACCCAUGUGGGCUAGCAG	154 nM	21.7 nM	–
UUUAAGAGAGGAUAUGUAGAAUAUAACAUGAGGAUCACCCAUGUACAGAGUGUUAAAGUCACAGAAGGCUCCAUGU	27.5 nM	20.6 nM	–
UUUGAGGCAGGAUAUAACAUCUUUGACAUGAGGAUCACCCAUGUGGUGUCCCGGUUUUAAUUAGAAGGGCCAGGCU	692 nM	727 nM	–
UUUUUAGGACAAGGAUAUUGAAUCGCACAUGAGGAUCACCCAUGUCCUCUGCAUACAGCGGACUUCAAGAAGGUGUCGACCAAU	–	–	apparent Kd (MS2 coat protein [2]; [8]): 971 nM; apparent Kd (MS2 coat protein [2]; [9]): 832 nM
